{"source": "ChEMBL document CHEMBL3425497", "about": "“Discovery of (R)-1-(3-((2-chloro-4-(((2-hydroxy-2-(8-hydroxy-2-oxo-1,2-dihydroquinolin-5-yl)ethyl)amino)methyl)-5-methoxyphenyl)amino)-3-oxopropyl)piperidin-4-yl [1,1'-biphenyl]-2-ylcarbamate (TD-5959, GSK961081, batefenterol): first-in-class dual pharmacology multivalent muscarinic antagonist and …” (J Med Chem, 2015)", "key": {"[1]": {"test": "Clearance in male Sprague-Dawley rat at 0.25 mg/kg, iv", "format": "ADME, organism-based", "design": "dose 0.25 mg/kg, route intravenous", "conditions": "in vivo; call rule not given here"}, "Cavia porcellus [2]": {"system": "Cavia porcellus", "test": "Bronchoprotection in male Duncan Hartley guinea pig bronchoconstriction einthoven model assessed as inhibition of methacholine-induced bronchoconstriction at 100 microg/ml, inhalation after 1.5 hrs by in vivo muscarinic acetylcholine receptor antagonist activity assay", "format": "functional", "design": "scale not given: the % may be the effect or the level left"}, "Salmonella typhimurium [3]": {"system": "Salmonella typhimurium", "test": "Genotoxicity in Salmonella typhimurium at 5000 ug/plate by AMES test in presence of metabolic activation", "format": "toxicity, organism-based", "conditions": "salmonella enterica subsp. enterica serovar typhimurium", "in_short": "(§1)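 Exploratory (non-GLP) Ames assay, tested at up to 5000 μg/plate with and without a metabolic activation system.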"}, "[4]": {"test": "Oral bioavailability in male Sprague-Dawley rat at 0.25 mg/kg", "format": "ADME, organism-based", "conditions": "in vivo"}, "[5]": {"target": "T1, Muscarinic acetylcholine receptor M3 (Homo sapiens, UniProt P20309)", "test": "Binding affinity to human muscarinic M3 receptor assessed as dissociation half life", "in_short": "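Kinetic radioligand dissociation study at the human M3 receptor, reported as dissociation half-life in minutes.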"}, "CYP2D6": {"target": "CYP2D6 (Homo sapiens, UniProt P10635)", "sequence (P10635 whole entry)": "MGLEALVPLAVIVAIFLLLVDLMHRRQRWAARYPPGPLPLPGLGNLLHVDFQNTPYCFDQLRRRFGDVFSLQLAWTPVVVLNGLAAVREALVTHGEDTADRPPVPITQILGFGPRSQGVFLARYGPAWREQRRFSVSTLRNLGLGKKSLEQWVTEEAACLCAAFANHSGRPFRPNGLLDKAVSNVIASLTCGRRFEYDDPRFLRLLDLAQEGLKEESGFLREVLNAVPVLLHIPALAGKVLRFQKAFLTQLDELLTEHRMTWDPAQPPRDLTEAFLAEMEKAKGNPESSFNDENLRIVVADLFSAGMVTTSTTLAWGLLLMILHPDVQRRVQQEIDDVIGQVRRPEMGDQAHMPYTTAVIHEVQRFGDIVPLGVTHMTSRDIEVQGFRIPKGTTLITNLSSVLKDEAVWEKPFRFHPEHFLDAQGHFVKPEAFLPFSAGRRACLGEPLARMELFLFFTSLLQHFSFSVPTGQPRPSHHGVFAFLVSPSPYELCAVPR", "test": "Inhibition of CYP2D6 (unknown origin) at 600 nM", "format": "ADME"}, "Cavia porcellus [6]": {"system": "Cavia porcellus", "test": "Bronchoprotection in male Duncan Hartley guinea pig bronchoconstriction einthoven model assessed as inhibition of methacholine-induced bronchoconstriction at 100 microg/ml, inhalation after 24 hrs by in vivo muscarinic acetylcholine receptor antagonist activity assay", "format": "functional", "design": "scale not given: the % may be the effect or the level left", "in_short": "(§2)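 Einthoven bronchoprotection in guinea pigs, read as % bronchoprotection 24 h after inhaled dosing. The TFA salt was used in the initial experiments. For one compound, the edisylate salt was compared with the TFA form. Group sizes were n = 3–8.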"}, "Rattus norvegicus": {"system": "Rattus norvegicus", "test": "Toxicity in rat assessed as respiratory irritation and systemic exposures up to 333 ug/kg dosed via inhalation during 7-day inhalation study", "format": "organism-based", "conditions": "in vivo, 0.333 mg/kg"}, "Cavia porcellus [7]": {"system": "Cavia porcellus", "test": "Bronchoprotection in male Duncan Hartley guinea pig bronchoconstriction einthoven model assessed as inhibition of methacholine-induced bronchoconstriction at 100 microg/ml, inhalation after 24 hrs by in vivo beta2 adrenergic receptor agonist activity assay", "format": "functional", "design": "scale not given: the % may be the effect or the level left", "in_short": "as §2"}, "[8]": {"test": "Half life in human liver microsomes at 3 uM after 30 mins by HPLC-UV analysis", "format": "ADME"}, "[9]": {"target": "Voltage-gated inwardly rectifying potassium channel KCNH2 (Homo sapiens, UniProt Q12809)", "sequence (Q12809 whole entry)": "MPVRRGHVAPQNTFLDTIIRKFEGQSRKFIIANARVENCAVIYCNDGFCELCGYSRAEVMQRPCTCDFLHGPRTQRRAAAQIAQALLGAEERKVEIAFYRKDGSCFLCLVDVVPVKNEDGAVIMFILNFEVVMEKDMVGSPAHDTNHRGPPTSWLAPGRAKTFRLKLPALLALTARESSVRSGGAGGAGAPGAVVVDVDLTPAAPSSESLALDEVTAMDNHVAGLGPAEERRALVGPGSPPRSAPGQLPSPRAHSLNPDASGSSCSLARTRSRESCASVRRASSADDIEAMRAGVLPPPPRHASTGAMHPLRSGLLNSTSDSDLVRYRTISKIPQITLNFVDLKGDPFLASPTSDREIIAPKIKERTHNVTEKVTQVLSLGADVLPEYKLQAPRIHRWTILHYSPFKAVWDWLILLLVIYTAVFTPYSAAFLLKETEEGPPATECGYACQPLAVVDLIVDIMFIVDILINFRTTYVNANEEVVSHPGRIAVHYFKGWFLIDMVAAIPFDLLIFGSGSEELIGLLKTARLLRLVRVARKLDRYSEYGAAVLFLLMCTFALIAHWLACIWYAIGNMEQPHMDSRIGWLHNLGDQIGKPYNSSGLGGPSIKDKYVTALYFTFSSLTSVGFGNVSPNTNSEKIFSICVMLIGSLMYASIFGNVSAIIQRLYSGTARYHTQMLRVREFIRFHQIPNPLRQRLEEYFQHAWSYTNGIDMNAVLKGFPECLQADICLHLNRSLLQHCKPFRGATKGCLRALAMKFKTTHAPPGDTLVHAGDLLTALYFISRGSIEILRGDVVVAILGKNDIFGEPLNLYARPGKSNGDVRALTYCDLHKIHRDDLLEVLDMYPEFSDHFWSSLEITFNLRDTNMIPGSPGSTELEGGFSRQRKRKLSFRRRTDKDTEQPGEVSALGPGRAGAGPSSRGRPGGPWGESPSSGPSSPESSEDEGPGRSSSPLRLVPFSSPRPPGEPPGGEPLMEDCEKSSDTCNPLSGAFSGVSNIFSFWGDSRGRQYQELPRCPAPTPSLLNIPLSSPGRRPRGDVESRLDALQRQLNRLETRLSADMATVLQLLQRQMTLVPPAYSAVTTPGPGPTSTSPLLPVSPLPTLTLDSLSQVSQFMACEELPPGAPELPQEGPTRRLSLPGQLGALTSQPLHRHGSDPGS", "test": "Inhibition of human ERG channel up to 150 nM"}, "[10]": {"test": "Half life in male Sprague-Dawley rat at 0.25 mg/kg, iv", "format": "ADME, organism-based", "design": "dose 0.25 mg/kg, route intravenous", "conditions": "in vivo"}, "Liver microsome": {"system": "Liver microsome", "test": "Drug metabolism in human liver microsomes assessed as metabolites", "format": "ADME"}, "Cavia porcellus [11]": {"species_on_record": "Cavia porcellus", "test": "Antagonist activity at muscarinic M3 receptor in guinea pig isolated trachea assessed as smooth muscle relaxation"}, "Salmonella typhimurium [12]": {"system": "Salmonella typhimurium", "test": "Genotoxicity in Salmonella typhimurium at 5000 ug/plate by AMES test in absence of metabolic activation", "format": "toxicity, organism-based", "conditions": "salmonella enterica subsp. enterica serovar typhimurium", "in_short": "as §1"}, "Cavia porcellus [13]": {"system": "Cavia porcellus", "test": "Bronchoprotection in male Duncan Hartley guinea pig bronchoconstriction einthoven model assessed as inhibition of methacholine-induced bronchoconstriction at 100 microg/ml, inhalation after 24 hrs by in vivo muscarinic antagonist and beta2 agonist activity assay", "format": "functional", "design": "scale not given: the % may be the effect or the level left", "in_short": "as §2"}, "CYP2C9": {"target": "CYP2C9 (Homo sapiens, UniProt P11712)", "sequence (P11712 whole entry)": "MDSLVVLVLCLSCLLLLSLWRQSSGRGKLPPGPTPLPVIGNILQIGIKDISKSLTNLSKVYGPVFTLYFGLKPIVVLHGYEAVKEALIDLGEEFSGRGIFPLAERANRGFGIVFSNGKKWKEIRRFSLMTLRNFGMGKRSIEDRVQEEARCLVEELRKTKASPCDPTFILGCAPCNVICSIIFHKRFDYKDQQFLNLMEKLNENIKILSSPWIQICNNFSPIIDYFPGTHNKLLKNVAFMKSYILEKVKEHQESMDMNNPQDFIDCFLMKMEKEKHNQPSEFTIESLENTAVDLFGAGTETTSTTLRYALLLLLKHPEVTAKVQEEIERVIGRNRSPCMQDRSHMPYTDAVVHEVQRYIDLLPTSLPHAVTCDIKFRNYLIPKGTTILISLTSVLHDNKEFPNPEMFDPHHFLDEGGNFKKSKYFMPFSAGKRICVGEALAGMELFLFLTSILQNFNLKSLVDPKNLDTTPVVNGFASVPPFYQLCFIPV", "test": "Inhibition of CYP2C9 (unknown origin) at 600 nM", "format": "ADME"}, "[14]": {"test": "Volume of distribution at steady state in male Sprague-Dawley rat at 0.25 mg/kg, iv", "format": "ADME, organism-based", "design": "dose 0.25 mg/kg, route intravenous", "conditions": "in vivo, read-out: Vdss"}, "Cavia porcellus [15]": {"species_on_record": "Cavia porcellus", "test": "Agonist activity at beta2 adrenergic receptor in guinea pig isolated trachea assessed as smooth muscle relaxation"}, "CYP2C19": {"target": "CYP2C19 (Homo sapiens, UniProt P33261)", "sequence (P33261 whole entry)": "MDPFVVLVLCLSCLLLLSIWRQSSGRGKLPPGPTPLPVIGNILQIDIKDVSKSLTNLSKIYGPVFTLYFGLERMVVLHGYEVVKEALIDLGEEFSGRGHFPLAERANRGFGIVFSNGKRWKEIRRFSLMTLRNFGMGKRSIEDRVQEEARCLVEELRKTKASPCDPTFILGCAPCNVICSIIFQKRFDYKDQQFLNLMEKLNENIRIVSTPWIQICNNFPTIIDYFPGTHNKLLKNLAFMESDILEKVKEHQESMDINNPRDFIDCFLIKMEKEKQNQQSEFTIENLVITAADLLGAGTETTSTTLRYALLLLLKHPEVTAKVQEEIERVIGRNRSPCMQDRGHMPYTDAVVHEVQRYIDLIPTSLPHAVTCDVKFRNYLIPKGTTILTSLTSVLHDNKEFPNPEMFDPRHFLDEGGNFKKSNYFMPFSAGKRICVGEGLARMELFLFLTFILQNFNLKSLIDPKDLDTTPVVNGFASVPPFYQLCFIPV", "test": "Inhibition of CYP2C19 (unknown origin) at 600 nM", "format": "ADME"}, "Cavia porcellus [16]": {"system": "Cavia porcellus", "test": "Bronchoprotection in male Duncan Hartley guinea pig bronchoconstriction einthoven model assessed as inhibition of methacholine-induced bronchoconstriction at 100 microg/ml, inhalation after 1.5 hrs by in vivo muscarinic antagonist and beta2 agonist activity assay", "format": "functional", "design": "scale not given: the % may be the effect or the level left"}, "Cavia porcellus [17]": {"system": "Cavia porcellus", "test": "Bronchoprotection in male Duncan Hartley guinea pig bronchoconstriction einthoven model assessed as inhibition of methacholine-induced bronchoconstriction at 100 microg/ml, inhalation after 1.5 hrs by in vivo beta2 adrenergic receptor agonist activity assay", "format": "functional", "design": "scale not given: the % may be the effect or the level left"}, "CYP3A4": {"target": "CYP3A4 (Homo sapiens, UniProt P08684)", "sequence (P08684 whole entry)": "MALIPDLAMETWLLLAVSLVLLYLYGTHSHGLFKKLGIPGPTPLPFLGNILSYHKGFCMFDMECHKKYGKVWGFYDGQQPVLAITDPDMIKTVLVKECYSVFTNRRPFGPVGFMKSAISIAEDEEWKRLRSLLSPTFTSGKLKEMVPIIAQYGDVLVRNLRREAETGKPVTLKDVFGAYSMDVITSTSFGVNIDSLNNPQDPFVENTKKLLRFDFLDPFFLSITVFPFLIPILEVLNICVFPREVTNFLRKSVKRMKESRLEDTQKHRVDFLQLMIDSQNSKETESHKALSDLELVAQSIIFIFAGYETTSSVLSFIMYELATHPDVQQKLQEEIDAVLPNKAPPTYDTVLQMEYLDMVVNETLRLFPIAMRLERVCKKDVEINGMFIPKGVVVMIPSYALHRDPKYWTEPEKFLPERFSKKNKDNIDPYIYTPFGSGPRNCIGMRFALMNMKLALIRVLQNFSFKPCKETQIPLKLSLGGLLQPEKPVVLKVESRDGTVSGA", "test": "Inhibition of CYP3A4 (unknown origin) at 600 nM", "format": "ADME"}, "CYP1A2": {"target": "T2, CYP1A2 (Homo sapiens, UniProt P05177)", "T2 sequence (P05177 whole entry)": "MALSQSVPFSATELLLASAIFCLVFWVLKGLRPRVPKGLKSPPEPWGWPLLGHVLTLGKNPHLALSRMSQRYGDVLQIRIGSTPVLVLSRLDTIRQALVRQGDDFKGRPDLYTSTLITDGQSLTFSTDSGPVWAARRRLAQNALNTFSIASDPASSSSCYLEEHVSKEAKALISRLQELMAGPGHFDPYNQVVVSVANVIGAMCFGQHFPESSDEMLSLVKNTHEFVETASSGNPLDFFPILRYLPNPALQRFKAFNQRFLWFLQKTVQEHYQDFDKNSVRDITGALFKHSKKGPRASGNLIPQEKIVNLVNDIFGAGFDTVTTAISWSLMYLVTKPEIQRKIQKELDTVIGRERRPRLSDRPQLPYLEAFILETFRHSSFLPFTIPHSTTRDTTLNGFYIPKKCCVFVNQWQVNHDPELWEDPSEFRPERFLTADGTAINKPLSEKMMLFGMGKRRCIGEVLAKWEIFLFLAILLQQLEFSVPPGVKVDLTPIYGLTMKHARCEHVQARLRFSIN", "test": "Inhibition of CYP1A2 (unknown origin) at 600 nM", "format": "ADME"}, "Cavia porcellus [18]": {"species_on_record": "Cavia porcellus", "test": "Combined muscarinic antagonist and beta2 agonist activity in guinea pig isolated trachea assessed as smooth muscle relaxation"}, "[19]": {"target": "T1, Muscarinic acetylcholine receptor M3", "test": "Displacement of [3H]NMS from human muscarinic M3 receptor expressing CHO-K1 cells incubated for 60 mins or 6 hrs by liquid scintillation counting", "format": "cell-based"}, "Cavia porcellus [20]": {"species_on_record": "Cavia porcellus", "test": "Antisialagogue activity in guinea pig assessed as inhibition of pilocarpine-induced sialagogue response at 100 ug/ml, inhalation after 1.5 hrs", "format": "functional", "in_short": "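Guinea pigs were pretreated with test compound by inhalation. At 1.5 h post-dose they were challenged with pilocarpine. The sialagogue (salivation) response was recorded as % inhibition.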"}, "[21]": {"test": "Apparent permeability across apical to basolateral side in human Caco2 cells using [14C]mannitol at 10 to 100 uM after 30 mins by HPLC-UV analysis", "format": "ADME, cell-based", "conditions": "caco-2, 0.5 h"}}, "data": [{"smiles": "COc1cc(NC(=O)CCN2CCC(OC(=O)Nc3ccccc3-c3ccccc3)CC2)c(Cl)cc1CNC[C@H](O)c1ccc(O)c2[nH]c(=O)ccc12", "note": "[BATEFENTEROL]", "values": [{"measurement": "clearance", "setting": "[1]", "result": 75.3, "unit": "mL/min/kg"}, {"measurement": "Activity", "setting": "Cavia porcellus [2]", "result": 75, "unit": "%"}, {"measurement": "Activity", "setting": "Salmonella typhimurium [3]", "result": "Non-toxic"}, {"measurement": "bioavailability", "setting": "[4]", "result": "< 0.45", "unit": "%"}, {"measurement": "T1/2", "setting": "[5]", "result": 3, "unit": "min"}, {"measurement": "inhibition at 0.6 µM", "setting": "CYP2D6", "result": "< 20", "unit": "%"}, {"measurement": "Activity", "setting": "Cavia porcellus [6]", "result": 48, "unit": "%"}, {"measurement": "Activity", "setting": "Rattus norvegicus", "result": "Non-toxic"}, {"measurement": "Activity", "setting": "Cavia porcellus [7]", "result": 47, "unit": "%"}, {"measurement": "half-life at 3 µM", "setting": "[8]", "result": 11.3, "unit": "min"}, {"measurement": "inhibition (INH)", "setting": "[9]", "result": "Not Active"}, {"measurement": "half-life", "setting": "[10]", "result": 10.8, "unit": "min"}, {"measurement": "Drug metabolism", "setting": "Liver microsome", "result": "metabolite_notdetected"}, {"measurement": "EC50", "setting": "Cavia porcellus [11]", "result": 50, "unit": "nM"}, {"measurement": "Activity", "setting": "Salmonella typhimurium [12]", "result": "Non-toxic"}, {"measurement": "Activity", "setting": "Cavia porcellus [13]", "result": 77, "unit": "%"}, {"measurement": "inhibition at 0.6 µM", "setting": "CYP2C9", "result": "< 20", "unit": "%"}, {"measurement": "Vd", "setting": "[14]", "result": 0.32, "unit": "L/kg"}, {"measurement": "EC50", "setting": "Cavia porcellus [15]", "result": 25, "unit": "nM"}, {"measurement": "inhibition at 0.6 µM", "setting": "CYP2C19", "result": "< 20", "unit": "%"}, {"measurement": "Activity", "setting": "Cavia porcellus [16]", "result": 92, "unit": "%"}, {"measurement": "Activity", "setting": "Cavia porcellus [17]", "result": 73, "unit": "%"}, {"measurement": "inhibition at 0.6 µM", "setting": "CYP3A4", "result": "< 20", "unit": "%"}, {"measurement": "inhibition at 0.6 µM", "setting": "CYP1A2", "result": 25, "unit": "%"}, {"measurement": "EC50", "setting": "Cavia porcellus [18]", "result": 10, "unit": "nM"}, {"measurement": "Ki", "setting": "[19]", "result": 2, "unit": "nM"}, {"measurement": "inhibition (INH)", "setting": "Cavia porcellus [20]", "result": 4, "unit": "%"}, {"measurement": "Papp", "setting": "[21]", "result": "< 0.4", "unit": "×10⁻⁶ cm/s"}]}]}
